Test results from ChEMBL document CHEMBL1152300, “Ligand specificity of constitutive androstane receptor as probed by induced-fit docking and mutagenesis” (J Med Chem, 2008).

How the values were obtained:
Assay type in all cases: cell-based
Conditions in all cases: read-out: Activity
[1] = target: T1, Nuclear receptor subfamily 1 group I member 3 (Mus musculus, UniProt O35627, L212A); test: Decrease in nuclear co-repressor receptor binding to mouse CAR L212A mutant […] at 2 uM by yeast two-hybrid assay
T1 sequence (O35627 whole entry L212A, the tested form may be a part): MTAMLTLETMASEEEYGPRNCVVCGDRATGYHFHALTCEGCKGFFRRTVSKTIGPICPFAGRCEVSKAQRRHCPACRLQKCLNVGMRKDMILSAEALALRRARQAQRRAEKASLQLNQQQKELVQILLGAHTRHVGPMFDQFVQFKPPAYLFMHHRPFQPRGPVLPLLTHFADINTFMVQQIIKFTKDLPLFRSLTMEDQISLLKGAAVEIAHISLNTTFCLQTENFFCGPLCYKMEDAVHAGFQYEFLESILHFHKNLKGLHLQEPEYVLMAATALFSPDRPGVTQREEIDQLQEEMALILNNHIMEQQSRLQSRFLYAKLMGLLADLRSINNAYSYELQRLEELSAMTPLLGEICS
Summary of the method: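 Yeast two-hybrid: yeast expressing wild-type or mutant mouse CAR LBD plus SRC-1 or NCoR, selected on SD medium lacking Leu and Trp. Pooled colonies treated with DMSO or test chemical for 3.5 h. β-Galactosidase normalized to cell density. SRC-1 reference: wild-type + DMSO = 100. NCoR reference: 10 µM androstenol = 100. Mean ± SD, two independent determinations, each in triplicate.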

[2] = target: T1, Nuclear receptor subfamily 1 group I member 3; test: Effect on steroid receptor co-activator 1 binding to mouse CAR L212A mutant […] at 1 uM by yeast two-hybrid assay
Summary of the method: (§1)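 Yeast expressing wild-type or mutant mouse CAR LBD plus SRC-1, selected on SD plates lacking leucine and tryptophan. Pooled colonies treated with DMSO or compound for 3.5 h. β-Galactosidase activity normalized to cell density. Reference is wild-type CAR + SRC-1 with DMSO (=100). Mean ± SD of two independent determinations, each in triplicate.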

[3] = target: T2, Nuclear receptor subfamily 1 group I member 3 (Mus musculus, UniProt O35627, F171L); test: Effect on steroid receptor co-activator 1 binding to mouse CAR F171L mutant […] at 1 uM by yeast two-hybrid assay; summary of the method: as §1
T2 sequence (O35627 whole entry F171L): as the sequence (O35627 whole entry L212A, the tested form may be a part) above, with F171L, A212L counted along it

[4] = target: Nuclear receptor subfamily 1 group I member 3 (Mus musculus, UniProt O35627, T350A); test: Decrease in steroid receptor coactivator 1 binding to mouse CAR T350A mutant […] at 1 uM by yeast two-hybrid assay; summary of the method: as §1
Chain of Nuclear receptor subfamily 1 group I member 3 (Mus musculus, UniProt O35627, T350A) (O35627 whole entry T350A): as the sequence (O35627 whole entry L212A, the tested form may be a part) above, with A212L, T350A counted along it

[5] = target: T3, Nuclear receptor subfamily 1 group I member 3 (Mus musculus, UniProt O35627, T350M); test: Decrease in mouse CAR T350M mutant activation expressed in HEK293 cells at 1 uM by mammalian one-hybrid assay
T3 sequence (O35627 whole entry T350M, the tested form may be a part): as the sequence (O35627 whole entry L212A, the tested form may be a part) above, with A212L, T350M counted along it
Summary of the method: (§2)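 GAL4 DBD fused to mouse CAR LBD (residues 118-358), wild type or point mutant, cotransfected with UASx4-tk-luc reporter and pCMVβ into HEK293 cells. Cells cultured with DMSO (0.1% v/v) or compound (final 1, 2 or 10 µM). Lysed 24 h post-transfection. Luciferase normalized to β-galactosidase, expressed relative to empty GAL4 vector (=1.0). Mean ± SD, three independent experiments.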

[6] = target: Nuclear receptor subfamily 1 group I member 3 (Mus musculus, UniProt O35627, S251L); test: Decrease in mouse CAR S251L mutant activation expressed in HEK293 cells at 1 uM by mammalian one-hybrid assay; summary of the method: as §2
Chain of Nuclear receptor subfamily 1 group I member 3 (Mus musculus, UniProt O35627, S251L) (O35627 whole entry S251L): as the sequence (O35627 whole entry L212A, the tested form may be a part) above, with A212L, S251L counted along it

[7] = target: T3, Nuclear receptor subfamily 1 group I member 3; test: Effect on nuclear co-repressor receptor binding to mouse CAR T350M mutant […] at 1 uM by yeast two-hybrid assay
Summary of the method: as §1, with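 “NCoR,” for “SRC-1,”, “10 µM androstenol” for “wild-type CAR + SRC-1 with DMSO”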

[8] = target: T2, Nuclear receptor subfamily 1 group I member 3; test: Effect on nuclear co-repressor receptor binding to mouse CAR F171L mutant […] at 1 uM by yeast two-hybrid assay
Summary of the method: as §1, with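 “NCoR,” for “SRC-1,”, “10 µM androstenol” for “wild-type CAR + SRC-1 with DMSO”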

Row | SMILES | inhibition at 2 µM [1] | activity at 1 µM [2] | activity at 1 µM [3] | inhibition at 1 µM [4] | inhibition at 1 µM [5] | inhibition at 1 µM [6] | activity at 1 µM [7] | activity at 1 µM [8]
1 | Clc1ccccc1C(c1ccccc1)(c1ccccc1)n1ccnc1 [CLOTRIMAZOLE] | ≥ 50% |  |  |  |  |  |  | 
2 | Clc1cnc(Oc2ccc(Oc3ncc(Cl)cc3Cl)cc2)c(Cl)c1 |  | < 50% | < 50% | ≥ 50% | 50% | < 50% | < 50% | < 50%
